Screening data (PubChem BioAssay)
PKD1 inh: PKD1 (human) kinase inhibition; Q15139; PKD1 kinase fluorescence polarization assay; inhibition, % (concentration not given with the values); 200,000 tested, 0.056% active; AID 797
L major viab: Leishmania major promastigote growth inhibition; 200,000 tested, 9% active; Leishmania major promastigotes, resazurin fluorescence viability; inhibition, % at 10 µM;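 note: promastigotes grown with compound for 44 hours at 28 °C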
ABCG2 block: human ABCG2 inhibition, ABCB1 as counter-screen; 190,000 tested, 0.1% active; inhibition, % at 6.6 µM; IgMXP3 cells, JC-1 efflux, flow cytometry; AID 1325; Q9UNQ0;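 active = inhibition above 80%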;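 note: 0% = DMSO and 100% = nicardipine control wells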
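Test system: IgMXP3 (ABCG2) plus far-red-tagged CCRF-Adr (ABCB1) cells / Amount: 3 million cells/mL in well / Reagent: JC-1 transporter substrate / Timing: 10 min compound exposure, 25 °C / Signal: flow cytometry, 530 nm JC-1 signal / Read-out: percent efflux inhibition, scaled nicardipine 100% to DMSO 0% / Benchmarks: nicardipine as high control, DMSO as low control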
ABCB1 block: human ABCB1 inhibition, ABCG2 as counter-screen; AID 1326; CCRF-Adr cells, JC-1 efflux, flow cytometry; inhibition, % at 6.6 µM; 190,000 tested, 0.067% active; P08183; in the data active = inhibition above about 40%;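 note: 0% = vehicle and 100% = reference inhibitor; higher value means more JC-1 retained so stronger ABCB1 efflux block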
Avidin fluor: avidin bead compound fluorescence profile; Avidin beads, compound fluorescence 488/530 nm, flow cytometry; hits give high values; fluorescence (KMESF) at 10 µM; 220,000 tested, 0.38% active; AID 1775; in the data active = fluorescence above about 47
GSH fluor: compound fluoresces at 488/530 nm on GSH beads; fluorescence (KMESF) at 10 µM; GSH beads flow cytometry, compound fluorescence 488/530 nm; hits give high values; 190,000 tested, 0.25% active; in the data active = fluorescence above about 89;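 note: glutathione beads carrying GST-tagged Bcl family fusion proteins plus one bare bead set; values are compound well signal with DMSO vehicle wells as background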
Lmaj promast 1uM: inhibitors of Leishmania major promastigote growth, repeat at 1 uM | shares compounds with L major viab | AID 1258 | inhibition, % at 1 µM | L. major promastigote growth, resazurin fluorescence, 48 h | 1,100 tested, 13% active;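 active = inhibition above about 50% in both repeat tests, limit read from the data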
* = called active by the depositor; / = no result given. The full list was thinned out, with hits kept by preference. Cut-off read from the data, not from the text of the source, unless noted: active = inhibition above about 50%; inactive = the rest.

SMILES	PKD1 inh	L major viab	ABCG2 block	ABCB1 block	Avidin fluor	GSH fluor	Lmaj promast 1uM
COc1cccc(CC2(CO)CCCN(S(=O)(=O)N(C)C)C2)c1 (stereo not given)	-8	-5	2	0	9	22	/
Cn1c(COc2ccccc2)nnc1SCCC(=O)Nc1ccccc1	-7	-2	16	1	13	30	/
Cc1cccc(OCCn2c(NC(=O)c3ccco3)nc3ccccc32)c1	6	97*	49	1	14	37	87*
Cc1nn(-c2cccc(C(F)(F)F)c2)c(Cl)c1/C=N/Nc1cccc(C(=O)O)c1	-10	90*	-10	-2	7	3	-8
CN1CC(c2ccccn2)C2(SC(=S)N(Cc3ccccc3)C2=O)C12C(=O)Nc1ccccc12 (stereo not given)	7	100*	-5	-2	12	29	14
CC(=O)Oc1ccc2ccccc2c1C(NC(=O)Cc1ccccc1)c1ccccc1Cl (stereo not given)	10	55*	0	0	4	21	-23
COc1ccc(C(=O)Nc2cc(C)nn2-c2nc3ccccc3[nH]2)c(OC)c1	-4	48	22	1	11	11	/
CCCCC(CC)C(=O)NCC(C)NC(=O)C(CC)CCCC (stereo not given)	-8	61*	4	1	12	5	-9
Cc1cc2nc3c(nc2cc1C)C1(C(=O)N(C)C)CCC3(C)C1(C)C (stereo not given)	-2	94*	4	2	7	18	-11
Cc1ccc(OCCCCn2ccnc2)c(Cl)c1	-8	98*	58	2	21	26	74*
Cc1ccc2occ(/C=C/C(=O)c3ccccc3O)c(=O)c2c1	-12	11	2	0	14	22	/
O=C(Nc1cccc(Cl)c1)Nc1cc(S(=O)(=O)N2CCCCC2)ccc1Cl	2	32	33	7	20	14	/
COCc1cc(Sc2ccc(Cl)cc2)nc(C)n1	-1	-7	3	1	7	21	/
CCOC(=O)C1=C(C)N=c2s/c(=C/c3ccccc3)c(=O)n2C1c1ccc(OC)c(OC)c1 (stereo not given)	-12	28	1	4	11	39	/
NS(=O)(=O)c1ccc(CCNC(=O)C2CCC(Cn3c(=S)[nH]c4ccccc4c3=O)CC2)cc1 (stereo not given)	-3	-8	0	0	2	14	/
c1cc(C(c2nnnn2C2CCCCC2)N2CCN3CCCC3C2)ccn1 (stereo not given)	-5	-8	-4	-1	31	10	/
O=C(N/N=C/c1sc(N2CCOCC2)nc1-c1ccccc1)c1ccccc1O	-11	44	-5	0	12	3	/
O=C(Nc1cccn(Cc2ccccc2)c1=O)NC1CCCCC1	11	78*	9	-2	13	36	4
CCCCNC(=O)c1cc2cc(CC)ccc2[nH]1	/	/	/	/	7	/	/
C=C(C)C1Cc2c(C)nn(-c3cccc4ccccc34)c2C1 (stereo not given)	0	61*	2	1	6	48	-29
Cc1cc(C)n2nc3nc4c(cc3c2n1)CCCC4	-1	72*	3	1	23	19	-20
CCOc1ccc(CN(C)CC(=O)NCc2ccccc2Cl)cc1	-2	9	3	1	26	23	/
Cc1ccc(S(=O)(=O)Cn2nnnc2CN(Cc2ccco2)CC2CCCO2)cc1 (stereo not given)	-8	53*	-1	0	9	25	-6
CC[C@H](C)C(=O)O[C@H]1CCC=C2C=C[C@H](C)[C@H](CC[C@@H]3C[C@@H](O)CC(=O)O3)[C@H]21	11	76*	6	0	7	72	-6
COc1cccc(/C=N/NC(=O)c2cc3c(OC)cccc3[nH]2)c1OC	9	1	2	0	11	19	/
SMILES	PKD1 inh	L major viab	ABCG2 block	ABCB1 block	Avidin fluor	GSH fluor	Lmaj promast 1uM
COc1cc(OC)cc(C(=O)Nc2ccccc2-c2nnn(CC(N)=O)n2)c1	10	2	13	1	15	10	/
CC(Oc1cccc(Cl)c1)C(=O)Nc1ccncc1 (stereo not given)	-4	-2	1	0	13	11	/
Cc1cc[n+](-c2ccccc2)c2ccccc12	-4	3	-1	0	12	12	/
O=C(CN1CCCCC1)N1CCCc2c1c(=O)oc1ccc(OCc3ccccc3)cc21	0	67*	5	1	8	17	-2
CCn1c2ccccc2c2nn(C)c(=N)nc21	-8	96*	0	-1	13	36	30
Cc1ccc2nc(/C(C#N)=C\c3ccc(N4CCCCC4)c([N+](=O)[O-])c3)[nH]c2c1	2	97*	-3	0	31	15	4
O=C(O)c1cc([N+](=O)[O-])c(NCCC2=CCCCC2)c([N+](=O)[O-])c1	-4	-8	3	0	10	17	/
COc1ccc(OC)c(C(=O)/C=C/c2ccccc2C(F)(F)F)c1	-6	75*	18	2	17	22	-9
Cc1ccc(-n2cc(CN(C)CCc3cn[nH]c3)c(-c3cccc(C)c3)n2)cc1	2	65*	1	1	3	10	-14
CN1CCC(C2(O)c3ccccc3CSc3sccc32)CC1 (stereo not given)	-1	67*	0	0	8	16	-7
CNCCCC1c2ccccc2C=Cc2ccccc21	4	56*	-4	-1	10	21	-9
Cc1cccc(-c2nc(C#N)c(NC3CCCCC3)o2)c1	-12	31	1	0	34	13	/
COc1ccc(CNC(=O)CSc2nc3[nH]ncc3c(=O)n2-c2ccccc2Br)cc1	-5	-3	0	0	11	64	/
O=C(CCSc1nc2cc(Cl)ccc2o1)N1CCOCC1	0	-3	5	1	35	44	/
CCN(CC)c1ccc(/C=N/NC(=O)c2cccc(S(=O)(=O)N3CCOCC3)c2)c(O)c1	3	100*	-7	-1	7	16	-31
O=C(CSc1nc2c(sc3ccccc32)c(=O)n1CCO)NCc1ccco1	-8	-3	6	0	6	49	/
O=C(Nc1ccc(Cl)cc1)Nc1ccc2c(c1)N1CCN=C1S2	-4	100*	-1	0	38	10	1
COc1cc(Cl)ccc1NC(=O)COc1ccccc1C(=O)N1CCN(c2ccc(O)cc2)CC1	-5	63*	3	1	34	15	5
CCc1ccc(/C=C/c2c[nH]c3ccccc23)[n+](CC)c1	-6	100*	1	/	7	11	10
CC1(C(=O)NCc2cccnc2)CCC(=O)N1Cc1cccs1 (stereo not given)	1	-6	-1	0	7	14	/
CCCCN(C(=O)NC(=O)Nc1nc2ccc(OC)cc2s1)S(C)(=O)=O	-1	3	6	0	4	38	/
